≈ marks a conversion by molar mass, not a printed value.
Key:
Mus musculus [1] = experiment: Survival of mice to 30-day postinfection with Plasmodium berghei upon 10 mg/kg peroral dose was determined; assay type: functional; conditions: route oral
Method in brief: (§1)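 P. berghei-infected MORO mice, groups of three, treated 1 day postinfection with a single dose (100 or 10 mg/kg, po or sc) dissolved or suspended in 3% ethanol/7% Tween-80. Activity is percent reduction in parasitemia on day 3 postinfection versus untreated controls. Survival time is compared with an untreated control group. Individual measurements generally differed by less than 10%.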

Plasmodium falciparum [2] = experiment: In vitro inhibition of chloroquine-resistant Plasmodium falciparum K1; assay type: functional, organism-based
Mus musculus [3] = experiment: Antimalarial activity (10 mg/kg, subcutaneously) given 1 day post infection of mice (Mus musculus) with Plasmodium berghei is its ability to reduce parasitemia on day 3 post infection; assay type: functional; method in brief: as §1
Plasmodium falciparum [4] = experiment: In vitro inhibition of chloroquine-sensitive Plasmodium falciparum NF54; assay type: functional, organism-based
Mus musculus [5] = experiment: Antimalarial activity (10 mg/kg, peroral) given 1 day post infection of mice (Mus musculus) with Plasmodium berghei is its ability to reduce parasitaemia on day 3 post infection; assay type: functional; method in brief: as §1
Mus musculus [6] = experiment: Survival of mice to 30-day postinfection with Plasmodium berghei upon 10 mg/kg upon subcutaneous dose was determined; assay type: functional; method in brief: as §1
Mus musculus [7] = experiment: Survival of mice to 30-day postinfection with Plasmodium berghei upon 100 mg/kg upon subcutaneous dose was determined; assay type: functional; method in brief: as §1
Mus musculus [8] = experiment: Antimalarial activity (100 mg/kg, peroral) given 1 day post infection of mice (Mus musculus) with Plasmodium berghei is its ability to reduce parasitaemia on day 3 post infection; assay type: functional; method in brief: as §1
Mus musculus [9] = experiment: Antimalarial activity (100 mg/kg, subcutaneously) given 1 day post infection of mice (Mus musculus) with Plasmodium berghei is its ability to reduce parasitemia on day 3 post infection; assay type: functional; method in brief: as §1
Mus musculus [10] = experiment: Survival of mice to 30-day postinfection with Plasmodium berghei upon 100 mg/kg peroral dose was determined; assay type: functional; conditions: route oral; method in brief: as §1
[11] = Volume distribution after intravenous administration of 10 mg/kg; conditions: rat, in vivo
[12] = Oral bioavailability (dose 50 mg/kg); conditions: rat, in vivo
[13] = Plasma clearance after intravenous administration of 10 mg/kg; conditions: rat
Mus musculus [14] = species: Mus musculus; experiment: Effective dose required to reduce the parasitemia in mice by suppressive test after 4 day postinfection; assay type: functional
Method in brief: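 Peters 4-day suppressive test in P. berghei-infected mice with multiple daily oral doses. ED50/ED90 are given in (mg/kg)/day.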

[15] = Plasma half life period after intravenous administration ( 10 mg/kg ); conditions: rat
Mus musculus [16] = experiment: Effective dose required to reduce the parasitemia in mice when compound administered with Tween-80 after 3 day postinfection; assay type: functional

SMILES	Survival (Mus musculus [1])	IC50 (Plasmodium falciparum [2])	Reduction (Mus musculus [3])	IC50 (Plasmodium falciparum [4])	Reduction (Mus musculus [5])	Survival (Mus musculus [6])	Survival (Mus musculus [7])	Reduction (Mus musculus [8])	Reduction (Mus musculus [9])	Survival (Mus musculus [10])	Vd [11]	bioavailability [12]	clearance [13]	ED90 (Mus musculus [14])	half-life [15]	ED90 (Mus musculus [16])
CC1(C)CC(C)(C)CC2(C1)OOC1(O2)C2CC3CC(C2)CC1C3 (centres undefined)	7 days	3.1 ng/mL (≈ 0.00967 µM)	99.9%	5 ng/mL (≈ 0.0156 µM)	88%	97 days	–	–	–	–	–	–	–	–	–	–
C1C2CC3CC1CC(C2)C31OOC2(O1)C1CC3CC(C1)CC2C3 (centres undefined)	–	950 ng/mL (≈ 3 µM)	–	779 ng/mL (≈ 2.46 µM)	–	–	5.3 days	0%	0%	5.3 days	–	–	–	–	–	–
C1CCC2(CC1)OOC1(CCCCC1)O2	–	100 ng/mL (≈ 0.471 µM)	–	504 ng/mL (≈ 2.37 µM)	–	–	5.3 days	0%	0%	5.3 days	–	–	–	–	–	–
CC1(C)COC2(CCC3(CC2)OOC2(CC(C)(C)CC(C)(C)C2)O3)OC1	5.7 days	–	0%	–	0%	5.7 days	–	–	–	–	–	–	–	–	–	–
c1ccc(CC2(Cc3ccccc3)OOC3(O2)C2CC4CC(C2)CC3C4)cc1 (centres undefined)	6.7 days	3.1 ng/mL (≈ 0.00823 µM)	99.7%	3 ng/mL (≈ 0.00797 µM)	88%	8 days	–	–	–	–	–	–	–	–	–	–
CCOC(=O)N1CCC2(CC1)OOC1(O2)C2CC3CC(C2)CC1C3 (centres undefined)	7.7 days	0.29 ng/mL (≈ 0.000859 µM)	99.9%	0.57 ng/mL (≈ 0.00169 µM)	99.5%	8.9 days	–	–	–	–	23 L/kg	1.5%	47 mL/min/kg	2 (mg/kg)/day	5.73 h	5.5 (mg/kg)/day
O=C1CCC2(CC1)OOC1(CCCCC1)O2	–	15 ng/mL (≈ 0.0663 µM)	–	39 ng/mL (≈ 0.172 µM)	–	–	5 days	0%	0%	5 days	–	–	–	–	–	–
C1CCC2(CC1)COC1(O2)C2CC3CC(C2)CC1C3 (centres undefined)	–	> 1000 ng/mL	–	> 1000 ng/mL	–	–	5.6 days	0%	0%	5.6 days	–	–	–	–	–	–
CC(C)C1CCC2(CC1)OOC1(O2)C2CC3CC(C2)CC1C3 (centres undefined)	7.3 days	1.4 ng/mL (≈ 0.00457 µM)	9.89%	2 ng/mL (≈ 0.00653 µM)	99%	9 days	–	–	–	–	–	–	–	–	–	–
Fc1ccc(C2(c3ccc(F)cc3)OOC3(CCC(c4ccccc4)CC3)O2)cc1 (centres undefined)	5.3 days	–	0%	–	0%	5.7 days	–	–	–	–	–	–	–	–	–	–
CC1(C)COC2(CCC3(CC2)OOC2(O3)C3CCCC2CCC3)OC1 (centres undefined)	5 days	41 ng/mL (≈ 0.116 µM)	6%	49 ng/mL (≈ 0.139 µM)	1%	5.3 days	–	–	–	–	–	–	–	–	–	–
C1CC2(CCO1)OOC1(O2)C2CC3CC(C2)CC1C3 (centres undefined)	6 days	–	99.6%	–	35%	–	7.7 days	–	–	–	–	–	–	–	–	–
CCCC1CCC2(CC1)OOC1(O2)C2CC3CC(C2)CC1C3 (centres undefined)	8.4 days	1.1 ng/mL (≈ 0.00359 µM)	–	2.1 ng/mL (≈ 0.00685 µM)	–	16.5 days	–	–	–	–	–	–	–	–	–	–
C1CCCCCC2(CCCCC1)OOC1(O2)C2CC3CC(C2)CC1C3 (centres undefined)	7.4 days	–	90%	–	–	–	7 days	–	–	–	–	–	–	–	–	–
